Data set [1] is described as follows: MRT in male Wistar Han rat at 300 mg/kg, po administered as single dose post overnight fasting measured upto 24 hrs by LC-MS/MS analysis. It counts as ADME, organism-based. The note with it: in vivo. A digest of the protocol:
(§1)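 Male Wistar Han rats were given single oral rising doses of 10, 100 or 300 mpk. AUC, Cmax, Tmax and MRT were derived from plasma exposure.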

The nature of data set [2]: MRT in male Wistar Han rat at 100 mg/kg, po administered as single dose post overnight fasting measured upto 24 hrs by LC-MS/MS analysis. The format is ADME, organism-based. As to conditions: in vivo. A digest of the protocol: as §1
A short description of data set [3]: MRT in male Wistar Han rat at 10 mg/kg, po administered as single dose post overnight fasting measured upto 24 hrs by LC-MS/MS analysis. It counts as ADME, organism-based. The note with it: in vivo. Summed up: as §1
Data set [4] in a line: Tmax in male Wistar Han rat at 300 mg/kg, po administered as single dose post overnight fasting measured upto 24 hrs by LC-MS/MS analysis. The format is ADME, organism-based. As to conditions: in vivo. A digest of the protocol:
as §1

The nature of data set [5]: Tmax in male Wistar Han rat at 100 mg/kg, po administered as single dose post overnight fasting measured upto 24 hrs by LC-MS/MS analysis. As to conditions: in vivo. It counts as ADME, organism-based. A digest of the protocol: as §1
The nature of data set [6]: Tmax in male Wistar Han rat at 10 mg/kg, po administered as single dose post overnight fasting measured upto 24 hrs by LC-MS/MS analysis. The format is ADME, organism-based. As to conditions: in vivo. A digest of the protocol:
as §1

A short description of data set [7]: Cmax in male Wistar Han rat at 300 mg/kg, po administered as single dose post overnight fasting measured upto 24 hrs by LC-MS/MS analysis. More on the design: route oral, dose 300 mg/kg, time <=24. The format is ADME, organism-based. As to conditions: in vivo. Summed up:
as §1

A short description of data set [8]: Cmax in male Wistar Han rat at 100 mg/kg, po administered as single dose post overnight fasting measured upto 24 hrs by LC-MS/MS analysis. As to conditions: in vivo. Set-up: route oral, dose 100 mg/kg, time <=24. It counts as ADME, organism-based. Summed up: as §1
Data set [9] can be described thus: Cmax in male Wistar Han rat at 10 mg/kg, po administered as single dose post overnight fasting measured upto 24 hrs by LC-MS/MS analysis. It counts as ADME, organism-based. Set-up: route oral, dose 10 mg/kg, time <=24. As to conditions: in vivo. Summed up:
as §1

A short description of data set [10]: AUC in male Wistar Han rat at 300 mg/kg, po administered as single dose post overnight fasting measured upto 24 hrs by LC-MS/MS analysis. More on the design: route oral, dose 300 mg/kg, time <=24. It counts as ADME, organism-based. The note with it: in vivo. A digest of the protocol:
as §1

Data set [11] in a line: AUC in male Wistar Han rat at 100 mg/kg, po administered as single dose post overnight fasting measured upto 24 hrs by LC-MS/MS analysis. The format is ADME, organism-based. More on the design: route oral, dose 100 mg/kg, time <=24. As to conditions: in vivo. A digest of the protocol:
as §1

Data set [12] in a line: AUC in male Wistar Han rat at 10 mg/kg, po administered as single dose post overnight fasting measured upto 24 hrs by LC-MS/MS analysis. The format is ADME, organism-based. Set-up: route oral, dose 10 mg/kg, time <=24. As to conditions: in vivo. Summed up: as §1
Data set [13] can be described thus: Oral bioavailability in Beagle dog at 5 mg/kg post overnight fasting measured upto 24 hrs by LC-MS/MS analysis. The note with it: in vivo. The format is ADME, organism-based, Canis lupus familiaris. A digest of the protocol:
(§2)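 Overnight-fasted male Wistar Han rats or Beagle dogs, two animals per group, 24 h study. IV in 60% PEG200 (rat 2 mg/kg, dog 1 mg/kg). PO in 10% Tween (rat 10 mg/kg, dog 5 mg/kg). Blood sampled up to 24 h, plasma separated by centrifugation, and drug measured by LC/MS. MRT reported for the IV route.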

A short description of data set [14]: Drug concentration in Beagle dog at 5 mg/kg, po measured after 24 hrs by LC/MS analysis. It counts as ADME, organism-based, Canis lupus familiaris. As to conditions: in vivo, read-out: Drug uptake. Summed up: as §2
Data set [15] is described as follows: Cmax in Beagle dog at 5 mg/kg, po administered post overnight fasting measured upto 24 hrs by LC-MS/MS analysis. It counts as ADME, organism-based, Canis lupus familiaris. The note with it: in vivo. Set-up: route oral, dose 5 mg/kg, time <=24. A digest of the protocol: as §2
Data set [16] is described as follows: AUC in Beagle dog at 5 mg/kg, po administered post overnight fasting measured upto 24 hrs by LC-MS/MS analysis. The format is ADME, organism-based, Canis lupus familiaris. More on the design: route oral, dose 5 mg/kg, time <=24. The note with it: in vivo. A digest of the protocol: as §2
Data set [17] can be described thus: Clearance in Beagle dog at 1 mg/kg, iv administered post overnight fasting measured upto 24 hrs by LC-MS/MS analysis. It counts as ADME, organism-based, Canis lupus familiaris. As to conditions: in vivo. A digest of the protocol: as §2
Data set [18] is described as follows: Mean residence time in Beagle dog at 1 mg/kg, iv administered post overnight fasting measured upto 24 hrs by LC-MS/MS analysis. As to conditions: in vivo.

What is called MRT is the average time that molecules of a dose stay in the body. By Tmax is commonly meant the time at which the peak concentration occurs. Usually Cmax stands for the maximum level reached in the sampled fluid or tissue. The term AUC denotes concentration integrated over time. The bioavailability is the share of a dose that reaches the circulation, judged against a reference dose that is usually intravenous. In general, clearance refers to the volume of plasma or blood freed of the substance per unit of time. As for `COC(=O)N[C@H](C(=O)N1CCC[C@H]1c1ncc(-c2cc(F)c3c(c2)OC(c2ccc4c(c2)OCCC4)n2c-3cc3cc(-c4cnc([C@@H]5CCCN5C(=O)[C@@H](NC(=O)OC)C(C)C)[nH]4)ccc32)[nH]1)C(C)C.Cl.Cl` (stereo partly drawn), the mean residence time MRT was 11 h in data set [1], 13 h in data set [2], 8.5 h in data set [3] and 11.4 h in [18]. Further, the figures for the Tmax in data set [4], in data set [5] and in data set [6] were 8 h, 5 h and 5 h, respectively. Also, the Cmax in data set [7] was determined as 400 nM; in data set [8], 350 nM; in [9], 40 nM; in data set [15] it was 1220 nM. In addition, the exposure (AUC) at 24 h in data set [10] worked out at 4.9 µM·h; in data set [11], 5.9 µM·h; in [12], 0.42 µM·h; in data set [16], 6.92 µM·h. In data set [13], this compound yielded a bioavailability of 16%. The concentration at 24 h in data set [14] stood at 51 nM. The same compound gave a clearance in data set [17] of 2 mL/min/kg.

For the origin of these results see ChEMBL document CHEMBL4715796, “Discovery of Chromane Containing Hepatitis C Virus (HCV) NS5A Inhibitors with Improved Potency against Resistance-Associated Variants” (J Med Chem, 2016).
